Laboratory results taken from ChEMBL document CHEMBL4321835, “Could Dissecting the Molecular Framework of β-Lactam Integrin Ligands Enhance Selectivity?” (J Med Chem, 2019).
Calls of active or inactive are those of the source. The rule behind the calls is not given here.

Key:
Integrin alpha-4/beta-1 [1] = molecular target: T1, Integrin alpha-4/beta-1 (Homo sapiens, UniProt P05556+P13612); test: Activity at alpha4beta1 integrin receptor in human Jurkat E6.1 cells assessed as effect on VCAM1-induced cell adhesion pre-incubated for 30 mins; format: cell-based
Outline: (§1)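 Integrin-mediated adhesion. αvβ3: SK-MEL-24 cells adhering to FN. α5β1: K562 cells adhering to FN. α4β1: Jurkat E6.1 cells adhering to VCAM-1. Values are mean ± SD, n=3.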

Integrin alpha-5/beta-1 [2] = molecular target: T2, Integrin alpha-5/beta-1 (Homo sapiens, UniProt P05556+P08648); test: Activity at alpha5beta1 integrin receptor in human K562 cells assessed as effect on fibronectin-induced cell adhesion pre-incubated for 30 mins; format: cell-based; outline: as §1
Integrin alpha-V/beta-3 [3] = molecular target: T3, Integrin alpha-V/beta-3 (Homo sapiens, UniProt P05106+P06756); test: Activity at alphaVbeta3 integrin receptor in human SK-MEL-24 cells assessed as effect on fibronectin-induced cell adhesion pre-incubated for 30 mins; format: cell-based; outline: as §1
Integrin alpha-V/beta-3 [4] = molecular target: T3, Integrin alpha-V/beta-3; test: Agonist activity at alphaVbeta3 integrin receptor in human SK-MEL-24 cells assessed as increase in fibronectin-induced cell adhesion at 10 ug/ml added 10 mins after pre-incubation with neutralizing antibody to integrin alphaV-subunit; format: cell-based
Outline: (§2)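 Neutralizing antibody against the αv subunit was added to SK-MEL-24 or Saos-2 cells 10 min before the compounds (10 μg/mL). Adhesion was then measured.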

Integrin alpha-4/beta-1 [5] = molecular target: T1, Integrin alpha-4/beta-1; test: Agonist activity at alpha4beta1 integrin receptor in human Jurkat E6.1 cells assessed as increase in VCAM1-induced cell adhesion pre-incubated for 30 mins; format: cell-based; outline: as §1
Integrin alpha-V/beta-3 [6] = molecular target: T3, Integrin alpha-V/beta-3; test: Agonist activity at alphaVbeta3 integrin receptor in human SK-MEL-24 cells assessed as increase in cell adhesion to wells coated with compound by passive absorption in absence of fibronectin; format: cell-based
Outline: (§3)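 Compounds were coated onto wells by passive absorption, with no FN present. Adhesion of SK-MEL-24 or Saos-2 cells was compared with BSA-coated wells. Mean ± SEM from three independent experiments run in quadruplicate; Newman-Keuls test after ANOVA.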

Integrin alpha-5/beta-1 [7] = molecular target: T2, Integrin alpha-5/beta-1; test: Binding affinity to alpha5beta1 integrin receptor (unknown origin) incubated fro 30 mins by competitive solid-phase binding assay; format: protein-complex assay
Outline: (§4)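 Competitive solid-phase binding assay using FN for αvβ3 and α5β1, giving IC50. Mean ± SEM, n=3.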

Integrin alpha-V/beta-3 [8] = molecular target: T3, Integrin alpha-V/beta-3; test: Agonist activity at alphaVbeta3 integrin receptor in human Saos-2 cells assessed as increase in fibronectin-induced cell adhesion at 10 ug/ml added 10 mins after pre-incubation with neutralizing antibody to integrin alphaV-subunit; format: cell-based; outline: as §2
Integrin alpha-V/beta-3 [9] = molecular target: T3, Integrin alpha-V/beta-3; test: Binding affinity to alphaVbeta3 integrin receptor (unknown origin) incubated fro 30 mins by competitive solid-phase binding assay; format: protein-complex assay; outline: as §4
Integrin alpha-V/beta-3 [10] = molecular target: T3, Integrin alpha-V/beta-3; test: Agonist activity at alphaVbeta3 integrin receptor in human SK-MEL-24 cells assessed as increase in fibronectin-induced cell adhesion pre-incubated for 30 mins; format: cell-based; outline: as §1
Integrin alpha-V/beta-3 [11] = molecular target: T3, Integrin alpha-V/beta-3; test: Agonist activity at alphaVbeta3 integrin receptor in human Saos-2 cells assessed as increase in fibronectin-induced cell adhesion pre-incubated for 30 mins; format: cell-based
Integrin alpha-4/beta-1 [12] = molecular target: T1, Integrin alpha-4/beta-1; test: Binding affinity to alpha4beta1 integrin receptor (unknown origin) incubated for 1 hr by scintillation proximity binding assay; format: protein-complex assay
Outline: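 Scintillation proximity binding assay for α4β1, giving IC50. Mean ± SEM, n=3.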

[13] = molecular target: Mitogen-activated protein kinase; ERK1/ERK2 (Homo sapiens) (UniProt P27361+P28482); test: Activation of ERK1/2 phosphorylation in HEK293 cells at 1 nM to 100 nM incubated for 1 hr by Western blot analysis; format: cell-based
Outline: (§5)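 HEK293 cells were transfected with plasmids coding αv and β3 subunits; untransfected HEK293 served as negative control and FN as positive control. ERK1/2 phosphorylation was quantified by band densitometry against vehicle. Mean ± SEM, n=5; Newman-Keuls test after ANOVA.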

Integrin alpha-V/beta-3 [14] = molecular target: T3, Integrin alpha-V/beta-3; test: Agonist activity at alphaVbeta3 integrin receptor (unknown origin) expressed in HEK293 cells assessed as induction of ERK1/2 phosphorylation at 1 nM to 100 nM incubated for 1 hr by Western blot analysis; format: cell-based; outline: as §5
Integrin alpha-V/beta-3 [15] = molecular target: T3, Integrin alpha-V/beta-3; test: Agonist activity at alphaVbeta3 integrin receptor in human Saos-2 cells assessed as increase in cell adhesion to wells coated with compound by passive absorption in absence of fibronectin; format: cell-based; outline: as §3
Integrin alpha-5/beta-1 [16] = molecular target: T2, Integrin alpha-5/beta-1; test: Antagonist activity at alpha5beta1 integrin receptor in human K562 cells assessed as reduction in fibronectin-induced cell adhesion pre-incubated for 30 mins; format: cell-based; outline: as §1
Integrin alpha-5/beta-1 [17] = molecular target: T2, Integrin alpha-5/beta-1; test: Antagonist activity at alpha5beta1 integrin receptor in human K562 cells assessed as reduction in fibronection-induced ERK1/2 phosphorylation at 1 nM to 100 nM pre-incubated for 1 hr before fibronectin stimulation for 1 hr by Western blot analysis; format: cell-based
Outline: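 K562 cells (α5β1) were treated with compound and stimulated with FN. FN-induced ERK1/2 phosphorylation was quantified by band densitometry against vehicle and FN. Mean ± SEM, n=5; Newman-Keuls test after ANOVA.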

Integrin alpha-5/beta-1 [18] = molecular target: T2, Integrin alpha-5/beta-1; test: Agonist activity at alpha5beta1 integrin receptor in human K562 cells assessed as increase in fibronectin-induced cell adhesion pre-incubated for 30 mins; format: cell-based; outline: as §1
Integrin alpha-4/beta-1 [19] = molecular target: T1, Integrin alpha-4/beta-1; test: Agonist activity at alpha4beta1 integrin receptor in human Jurkat E6.1 cells assessed as induction of ERK1/2 phosphorylation incubated for 1 hr by Western blot analysis; format: cell-based
Outline: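 Jurkat cells (α4β1) were treated across a concentration range with VCAM-1 as positive control. ERK1/2 phosphorylation was quantified by band densitometry against vehicle. Mean ± SEM, n=5; Newman-Keuls test after ANOVA.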

Integrin alpha-4/beta-1 [20] = molecular target: T1, Integrin alpha-4/beta-1; test: Agonist activity at alpha4beta1 integrin receptor in human Jurkat E6.1 cells assessed as increase in VCAM1-induced cell adhesion at 10 ug/ml pre-incubated for 30 mins in presence of 10 ug/ml neutralizing antibody to alpha4 integrin subunit; format: cell-based

Structure (SMILES) | Activity (Integrin alpha-4/beta-1 [1]) | Activity (Integrin alpha-5/beta-1 [2]) | Activity (Integrin alpha-V/beta-3 [3]) | IC50 (Integrin alpha-5/beta-1 [7]) | IC50 (Integrin alpha-V/beta-3 [9]) | IC50 (Integrin alpha-4/beta-1 [12]) | IC50 (Integrin alpha-5/beta-1 [16]) | other results
NCc1ccc(NC(=O)N2C(=O)C[C@@H]2C(=O)O)cc1 | > 5 µM | > 5 µM | > 5 µM | – | – | – | – | –
Cc1ccccc1NC(=O)N1C(=O)C[C@@H]1C(=O)O | > 5 µM | > 5 µM | > 5 µM | – | – | – | – | –
O=C(O)/C=C1/CC(=O)N1 | – | > 5 µM | – | > 1000 nM | 29 nM | 294 nM | – | Activity (Integrin alpha-V/beta-3 [4]): inactive; EC50 (Integrin alpha-4/beta-1 [5]): 255 nM; Activity (Integrin alpha-V/beta-3 [6]): Active; Activity (Integrin alpha-V/beta-3 [8]): inactive; EC50 (Integrin alpha-V/beta-3 [10]): 75.6 nM; EC50 (Integrin alpha-V/beta-3 [11]): 154 nM; Activity [13]: inactive; Activity (Integrin alpha-V/beta-3 [14]): Active; Activity (Integrin alpha-V/beta-3 [15]): Active
O=C(O)CNC(=O)CC1CC(=O)N1 (stereo not given) | > 5 µM | – | > 5 µM | – | – | – | 1110 nM | –
Cc1ccccc1NC(=O)N1C(=O)CC1CC(=O)O (stereo not given) | – | > 5 µM | > 5 µM | – | – | – | – | –
Cc1ccccc1NC(=O)NCCC(=O)O | > 5 µM | > 5 µM | – | > 1000 nM | 9.5 nM | > 1000 nM | – | Activity (Integrin alpha-V/beta-3 [4]): inactive; Activity (Integrin alpha-V/beta-3 [6]): Active; Activity (Integrin alpha-V/beta-3 [8]): inactive; EC50 (Integrin alpha-V/beta-3 [10]): 29.9 nM; EC50 (Integrin alpha-V/beta-3 [11]): 984 nM; Activity [13]: inactive; Activity (Integrin alpha-V/beta-3 [14]): Active; Activity (Integrin alpha-V/beta-3 [15]): Active
Cc1ccccc1NC(=O)N1C(=O)CC1CC(=O)NCC(=O)O (stereo not given) | > 5 µM | – | > 5 µM | – | – | – | – | –
Cc1ccccc1C(=O)N1C(=O)C[C@H]1C(=O)O | > 5 µM | – | > 5 µM | 59.3 nM | > 1000 nM | > 1000 nM | 41.5 nM | inhibition (Integrin alpha-5/beta-1 [17]): Active
Cc1ccccc1NC(=O)N1C(=O)C[C@@H]1C(=O)NCCC(=O)O | > 5 µM | – | > 5 µM | 11.9 nM | > 1000 nM | > 1000 nM | 96.9 nM | –
O=C(O)CC1CC(=O)N1 (stereo not given) | > 5 µM | – | – | – | – | – | – | –
Cc1ccccc1NC(=O)NCC(=O)O | > 5 µM | – | – | > 1000 nM | 3.4 nM | > 1000 nM | 3510 nM | Activity (Integrin alpha-V/beta-3 [4]): inactive; Activity (Integrin alpha-V/beta-3 [6]): Active; Activity (Integrin alpha-V/beta-3 [8]): inactive; EC50 (Integrin alpha-V/beta-3 [10]): 84.8 nM; EC50 (Integrin alpha-V/beta-3 [11]): 299 nM; Activity [13]: inactive; Activity (Integrin alpha-V/beta-3 [14]): Active; Activity (Integrin alpha-V/beta-3 [15]): Active
Cc1ccccc1NC(=O)N1CCC1=O | – | > 5 µM | > 5 µM | – | – | – | – | EC50 (Integrin alpha-4/beta-1 [5]): 976 nM
Cc1ccccc1NC(=O)N1CCC[C@H]1C(=O)O | – | – | – | 136 nM | > 1000 nM | 18.9 nM | – | EC50 (Integrin alpha-4/beta-1 [5]): 10 nM; EC50 (Integrin alpha-5/beta-1 [18]): 140 nM; EC50 (Integrin alpha-V/beta-3 [10]): 2880 nM; Activity (Integrin alpha-4/beta-1 [19]): Dose-dependent effect; Activity (Integrin alpha-4/beta-1 [20]): inactive
NCc1ccc(NC(=O)N2C(=O)C[C@H]2C(=O)O)cc1 | > 5 µM | – | > 5 µM | – | – | – | – | –
Cc1ccccc1C(=O)N1C(=O)CC1CC(=O)O (stereo not given) | > 5 µM | – | > 5 µM | 409 nM | > 1000 nM | > 1000 nM | 419 nM | –
